ChEMBL document CHEMBL2029264, “Indole-based fibrates as potential hypolipidemic and antiobesity agents” (J Med Chem, 2012)

Test system: Rattus norvegicus
Experiment: Toxicity in HFD-induced hyperlipidemic Charles Foster rat at 100 mg/kg/day, po administered for 4 weeks by autopsy analysis
Format: organism-based
Set-up: route oral
Settings: in vivo, 672 h
How it was run: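 Male Charles Foster rats (200−225 g) were fed a high-fat diet for 4 weeks, then dosed at 100 mg/kg/d alongside the same diet for 4 more weeks. Survival was monitored. After an overnight fast, blood was drawn and the animals were sacrificed. Macroscopic inspection and autopsy were then performed, with n = 6 per group.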

With `CCOC(=O)C(C)Oc1ccc(C(c2cn(CC)c3ccccc23)c2cn(CC)c3ccccc23)cc1` (stereo unspecified) the Activity was “Non-toxic”.
